Calls of active or inactive are those of the source. The rule behind the calls is not given here.

Test [1] deals with Musa acuminata. Put plainly: Inhibition of diphenolase activity of banana tyrosinase using catechol as substrate at 50 uM by spectrophotometry. Summed up: (§1)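 Tyrosinase (PPO) extracted from banana, then purified on a Sepharose 4B-L-tyrosine-p-aminobenzoic acid affinity column; all purification steps at 25 °C. Activity measured with catechol as substrate by following the absorbance increase at 420 nm. Residual activity was followed over a range of inhibitor concentrations, and progress curves were compared with uninhibited enzyme activity.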

In test [2] the test system is Musa acuminata. Put plainly: Activation of diphenolase activity of banana tyrosinase using catechol as substrate at 50 uM by spectrophotometry. Summed up:
as §1

A short description of test [3]: Inhibition of diphenolase activity of banana tyrosinase using catechol as substrate by spectrophotometry. Further details: species or system Musa acuminata. Summed up: as §1
A short description of test [4]: Competitive inhibition of diphenolase activity of banana tyrosinase using catechol as substrate by Lineweaver-Burk double reciprocal plot analysis. Further details: species or system Musa acuminata. Summed up:
as §1

As to `COc1ccc(/C=C/C(=O)c2ccc(NC(=S)Nc3ccccc3)cc2)cc1`, in the test with Musa acuminata [1], the inhibition result is “inactive”. The result in the test on Musa acuminata [2] was Active.

The compound `COc1ccc(C(=O)/C=C/c2ccc(NC(=O)Nc3ccc(C)cc3)cc2)cc1` returned an IC50 in test [3] of 289 nM. This compound also had an inhibition constant (Ki) in test [4] of 22 nM.

Turning to `Cc1ccc(NC(=O)Nc2ccc(C(=O)/C=C/c3ccc(Cl)cc3)cc2)cc1`, in the test with Musa acuminata [1], the inhibition result was “inactive”. In addition, the result in the test on Musa acuminata [2] was Active.

In turn, `Cc1ccc(NC(=O)Nc2ccc(/C=C/C(=O)c3ccc(C)cc3)cc2)cc1` gave an IC50 in test [3] of 134 nM. In addition, affinity in test [4] was put at a Ki of 67 nM.

Take `COc1ccc(/C=C/C(=O)c2ccc(NC(=S)Nc3ccc(C)cc3)cc2)cc1`: in the test on Musa acuminata [1], the inhibition result was “inactive”. Moreover, in the test on Musa acuminata [2], the result was Active.

For the compound `Cc1ccc(NC(=O)Nc2ccc(C(=O)/C=C/c3ccc(Br)cc3)cc2)cc1`, in the test with Musa acuminata [1], the inhibition result was “inactive”. Besides, the outcome in the test with Musa acuminata [2] was Active.

As to `O=C(Nc1ccccc1)Nc1ccc(C(=O)/C=C/c2ccc(Cl)cc2)cc1`, the inhibition entry in the test on Musa acuminata [1] is “inactive”. Besides, the outcome in the test on Musa acuminata [2] was Active.

Compound `Cc1ccc(NC(=O)Nc2ccc(/C=C/C(=O)c3ccccc3)cc2)cc1` gave a half-maximal inhibitory concentration (IC50) in test [3] of 241 nM. This compound displayed a Ki in test [4] of 57 nM.

Consider `COc1ccc(/C=C/C(=O)c2ccc(NC(=O)Nc3ccc(C)cc3)cc2)cc1`, for which the inhibition entry in the test on Musa acuminata [1] is “inactive”. Also, the outcome in the test on Musa acuminata [2] was Active.

In turn, `Cc1ccc(NC(=O)Nc2ccc(/C=C/C(=O)c3ccc(Cl)cc3)cc2)cc1` displayed a half-maximal inhibitory concentration (IC50) in test [3] of 238 nM. This compound registered a Ki in test [4] of 129 nM.

The compound `O=C(Nc1ccc(F)cc1)Nc1ccc(/C=C/C(=O)c2ccccc2)cc1` displayed an IC50 in test [3] of 177 nM. For the same compound, affinity in test [4] was put at a Ki of 125 nM.

On to `COc1ccc(/C=C/C(=O)c2ccc(NC(=O)Nc3ccccc3)cc2)cc1`, for which the inhibition entry with Musa acuminata [1] is “inactive”. Also, the outcome in the test on Musa acuminata [2] was Active.

Consider `O=C(/C=C/c1ccc(Cl)cc1)c1ccc(NC(=S)Nc2ccccc2)cc1`, for which the inhibition entry in the test with Musa acuminata [1] was “inactive”. Besides, in the test on Musa acuminata [2], the result was Active.

On to `Cc1ccc(NC(=S)Nc2ccc(C(=O)/C=C/c3ccc(Cl)cc3)cc2)cc1`, for which the inhibition entry in the test on Musa acuminata [1] was “inactive”. In addition, the outcome with Musa acuminata [2] was Active.

As for `COc1cccc(NC(=O)Nc2ccc(/C=C/C(=O)c3ccc(Cl)cc3)cc2)c1`, the IC50 in test [3] came out at 152 nM. In test [4], the inhibition constant (Ki) was found to be 59 nM.

`O=C(Nc1ccc(F)cc1)Nc1ccc(/C=C/C(=O)c2ccc(Cl)cc2)cc1` registered an IC50 in test [3] of 133 nM. In test [4], this compound displayed an inhibition constant (Ki) of 117 nM.

Consider `O=C(Nc1ccccc1)Nc1ccc(C(=O)/C=C/c2ccc(Br)cc2)cc1`, for which the inhibition result in the test on Musa acuminata [1] was “inactive”. In addition, the outcome with Musa acuminata [2] was Active.

Regarding `O=C(Nc1ccccc1)Nc1ccc(/C=C/C(=O)c2ccccc2)cc1`, the IC50 in test [3] amounted to 172 nM. Besides, the inhibition constant Ki in test [4] was determined as 37 nM.

Turning to `Cc1ccc(/C=C/C(=O)c2ccc(NC(=O)Nc3ccccc3)cc2)cc1`, in the test with Musa acuminata [1], the inhibition entry is “inactive”. Moreover, the outcome in the test on Musa acuminata [2] was Active.

Take `Cc1ccc(C(=O)/C=C/c2ccc(NC(=O)Nc3ccc(F)cc3)cc2)cc1`: the concentration for half-maximal inhibition (IC50) in test [3] was 217 nM. The compound further yielded a Ki in test [4] of 59 nM.

For the compound `Cc1ccc(/C=C/C(=O)c2ccc(NC(=O)Nc3ccc(C)cc3)cc2)cc1`, the inhibition entry with Musa acuminata [1] is “inactive”. In the test with Musa acuminata [2], the result was Active.

Compound `COc1cccc(NC(=O)Nc2ccc(/C=C/C(=O)c3ccccc3)cc2)c1` registered a half-inhibitory concentration (IC50) in test [3] of 244 nM. In addition, in test [4], the affinity, expressed as Ki, was 240 nM.
